{"source": "ChEMBL document CHEMBL1629639", "about": "“Selectivity of TMC207 towards mycobacterial ATP synthase compared with that towards the eukaryotic homologue” (Antimicrob Agents Chemother, 2009)", "key": {"Bos taurus [1]": {"species_on_record": "Bos taurus", "test": "Inhibition of ATP synthase in bovine heart mitochondria assessed as effect on oxygen consumption at 175 uM", "outline": "(§1)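 Mitochondria freshly isolated from M18 mouse liver or bovine heart. Oxygen was read by Clark electrode at 37°C in 20 mM Tris-HCl pH 7.3, 85 mM KCl, 5 mM KH2PO4, 2.3 mM MgCl2, 25 mM creatine and 25 mM phosphocreatine, with an ADP-regenerating system. Succinate energised the membrane; rotenone blocked complex I. Inhibition was taken as the fall in state III O2 rate. Oligomycin 0.6 μM served as control. Mean±SD of three independent experiments.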"}, "[2]": {"target": "T1, Putative uncharacterized protein atpE (Mycolicibacterium smegmatis, UniProt Q5TIX5)", "T1 sequence (Q5TIX5 whole entry)": "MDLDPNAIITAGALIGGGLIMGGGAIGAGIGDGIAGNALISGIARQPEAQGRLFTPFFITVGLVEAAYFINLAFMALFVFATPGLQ", "test": "Inhibition of Mycobacterium smegmatis MC2 155 ATP synthase subunit c-mediated ATP production at 100 nM", "outline": "(§2)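 Inverted membrane vesicles from M. smegmatis mc²155 incubated with compound at 25°C for 1 h with an ADP-regenerating system. ATP formed was quantified spectrophotometrically by following glucose-6-phosphate oxidation with NADP+. Controls were DCCD (100 μM) and oligomycin (1 μM). IC50 taken from the concentration-response of ATP synthesis.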"}, "Bos taurus [3]": {"species_on_record": "Bos taurus", "test": "Inhibition of ATP synthase in bovine heart mitochondria assessed as inhibition of oxygen consumption", "conditions": "concentration not given here", "outline": "as §1"}, "OVCAR-3 [4]": {"test_system": "OVCAR-3", "test": "Inhibition of ATP synthase mediated ATP production in human OVCAR3 cells", "format": "cell-based", "outline": "(§3)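 OVCAR3 cells were grown in DMEM with 10% FBS and penicillin-streptomycin. Isolated mitochondria (250 μg/ml) and sonicated submitochondrial particles without outer membrane (150 μg/ml) were incubated 1 h at 25°C with compound and an ADP-regenerating system. ATP formed was quantified spectrophotometrically from glucose-6-phosphate oxidation with NADP+. Controls were DCCD 5 μM and oligomycin 1 μM.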"}, "Mus musculus [5]": {"species_on_record": "Mus musculus", "test": "Inhibition of ATP synthase in M18 mouse liver mitochondria assessed as inhibition of oxygen consumption", "outline": "as §1"}, "OVCAR-3 [6]": {"test_system": "OVCAR-3", "test": "Inhibition of ATP synthase mediated ATP production in human OVCAR3 cells at 1 uM", "format": "cell-based", "outline": "as §3"}, "[7]": {"test_system": "Mycolicibacterium smegmatis", "test": "Antimicrobial activity against Mycobacterium smegmatis", "format": "functional"}, "[8]": {"test": "Inhibition of human ATP synthase mediated ATP production at 100 nM", "outline": "as §3"}, "[9]": {"target": "T1, Putative uncharacterized protein atpE", "test": "Inhibition of Mycobacterium smegmatis MC2 155 ATP synthase subunit c-mediated ATP production", "outline": "as §2"}, "Mus musculus [10]": {"species_on_record": "Mus musculus", "test": "Inhibition of ATP synthase in M18 mouse liver mitochondria assessed as effect on oxygen consumption at 175 uM", "outline": "as §1"}, "OVCAR-3 [11]": {"test_system": "OVCAR-3", "test": "Inhibition of ATP synthase mediated ATP production in human OVCAR3 cells at 5 uM", "format": "cell-based", "outline": "as §3"}, "OVCAR-3 [12]": {"test_system": "OVCAR-3", "test": "Inhibition of ATP synthase mediated ATP production in human OVCAR3 cells at 200 uM", "format": "cell-based", "outline": "as §3"}, "[13]": {"test_system": "Mycobacterium tuberculosis", "test": "Antimicrobial activity against Mycobacterium tuberculosis", "format": "functional"}}, "note": "Active and inactive are the calls of the source. No cut-off for these calls is given here.", "data": [{"smiles": "COc1nc2ccc(Br)cc2cc1[C@@H](c1ccccc1)[C@@](O)(CCN(C)C)c1cccc2ccccc12", "note": "[BEDAQUILINE]", "values": [{"measurement": "inhibition", "setting": "Bos taurus [1]", "value": "inactive"}, {"measurement": "IC50", "setting": "[2]", "value": 0.01, "unit": "µM"}, {"measurement": "inhibition", "setting": "Bos taurus [3]", "value": "> 50", "unit": "%"}, {"measurement": "inhibition", "setting": "OVCAR-3 [4]", "value": "inactive"}, {"measurement": "inhibition", "setting": "Mus musculus [5]", "value": "> 80", "unit": "%"}, {"measurement": "inhibition", "setting": "OVCAR-3 [6]", "value": "> 90", "unit": "%"}, {"measurement": "MIC", "setting": "[7]", "value": 0.015, "unit": "µM"}, {"measurement": "IC50", "setting": "[8]", "value": "> 200", "unit": "µM"}, {"measurement": "IC50", "setting": "[9]", "value": 0.01, "unit": "µM"}, {"measurement": "inhibition", "setting": "Mus musculus [10]", "value": "inactive"}, {"measurement": "inhibition", "setting": "OVCAR-3 [11]", "value": "> 90", "unit": "%"}, {"measurement": "inhibition", "setting": "OVCAR-3 [12]", "value": 35, "unit": "%"}, {"measurement": "MIC", "setting": "[13]", "value": 0.03, "unit": "µM"}]}]}
